Source: ChEMBL document CHEMBL1128214, “Structure-based design of sulfonamide-substituted non-peptidic HIV protease inhibitors” (J Med Chem, 1995)
One block for each compound: values may come before it.

What was measured:
[1] = system: Human immunodeficiency virus 1; test: Antiviral potency of compound determined against human immunodeficiency virus type 1; type: functional, organism-based
Method in brief: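 Antiviral activity measured in MT4 cells acutely infected with HIV-1 IIIB; potency reported as IC50.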

[2] = biological target: Human immunodeficiency virus type 1 protease (Human immunodeficiency virus 1, UniProt Q72874); test: Inhibitory activity against HIV-1 protease
[3] = The total body administered intravenously in dog; type: ADME, organism-based, Canis lupus familiaris; conditions: in vivo, iv, read-out: Vss
Method in brief: (§1)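 Plasma concentration–time data were analysed by noncompartmental methods. The […] (β) and half-life were estimated, and total body clearance and steady-state volume of distribution were calculated. Values are mean ± SD.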

[4] = The half life time estimated was determined in an aqueous sodium hydroxide solution adjusted to pH 10 at 2.5 mg/kg dosage administered intravenously in rats; type: ADME, organism-based; parameters: dose 2.5 mg/kg, route intravenous; conditions: rat, in vivo, iv; method in brief: as §1
[5] = Time of maximum concentration was determined in an aqueous sodium hydroxide solution adjusted to pH 10 at 5 mg/kg dosage administered perorally in rats; type: ADME, organism-based; parameters: dose 5 mg/kg, route oral; conditions: rat, in vivo, po
Method in brief: (§2)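 Single oral dose given as an aqueous sodium hydroxide solution adjusted to pH 10. Plasma concentrations were followed over time. Cmax, tmax and bioavailability (F) were calculated from the time-course data by noncompartmental analysis. Values are mean ± SD.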

[6] = Time of maximum concentration was determined in an aqueous sodium hydroxide solution adjusted to pH 10 at 10 mg/kg dosage administered perorally in dog; type: ADME, organism-based, Canis lupus familiaris; parameters: dose 10 mg/kg, route oral; conditions: in vivo, po; method in brief: as §2
[7] = Bioavailability (F) was determined in an aqueous sodium hydroxide solution adjusted to pH 10 at 10 mg/kg dosage administered perorally in dog; type: ADME, organism-based; conditions: eutheria, in vivo, po; method in brief: as §2
[8] = Bioavailability (F) was determined in an aqueous sodium hydroxide solution adjusted to pH 10 at 5 mg/kg dosage administered perorally in rats; type: ADME, organism-based; conditions: eutheria, in vivo, po; method in brief: as §2
[9] = The half life time estimated was determined in an aqueous sodium hydroxide solution adjusted to pH 10 at 5 mg/kg dosage administered intravenously in dog; type: ADME, organism-based; parameters: dose 5 mg/kg, route intravenous; conditions: in vivo, iv; method in brief: as §1
[10] = Maximum concentration was determined in an aqueous sodium hydroxide solution adjusted to pH 10 at 10 mg/kg dosage administered perorally in dog; type: ADME, organism-based, Canis lupus familiaris; parameters: dose 10 mg/kg, route oral; conditions: in vivo, po; method in brief: as §2
[11] = The steady-state volume of distribution was determined in an aqueous sodium hydroxide solution adjusted to pH 10 at 2.5 mg/kg administered intravenously dosage in rats; type: ADME, organism-based; parameters: dose 2.5 mg/kg, route intravenous; conditions: rat, in vivo, iv, read-out: Vss; method in brief: as §1
[12] = Maximum concentration was determined in an aqueous sodium hydroxide solution adjusted to pH 10 at 5 mg/kg dosage administered perorally in rats; type: ADME, organism-based; parameters: dose 5 mg/kg, route oral; conditions: rat, in vivo, po; method in brief: as §2

IC50 [1]: 5 µM
SMILES: O=c1c2c(oc(O)c1C(c1cccc(NS(=O)(=O)c3ccccc3)c1)C1CC1)CCCCCC2 (stereo not drawn)

SMILES: Cc1cccc(S(=O)(=O)Nc2cccc(C(c3c(O)c4c(oc3=O)CCCCCC4)C3CC3)c2)c1 (stereo not drawn)
Ki [2]: 0.005 µM | IC50 [1]: 4 µM

Vd [3]: 0.084 L/kg | half-life [4]: 3 h | Tmax [5]: 1 h | Tmax [6]: 1 h | IC50 [1]: 1.5 µM | bioavailability [7]: 76.7% | bioavailability [8]: 41.9% | half-life [9]: 6.3 h | Cmax [10]: 156 µM | Vd [11]: 0.11 L/kg | Cmax [12]: 24.2 µM
SMILES: N#Cc1ccc(S(=O)(=O)Nc2cccc(C(c3c(O)c4c(oc3=O)CCCCCC4)C3CC3)c2)cc1 (stereo not drawn)

SMILES: Cc1ccccc1S(=O)(=O)Nc1cccc(C(c2c(O)c3c(oc2=O)CCCCCC3)C2CC2)c1 (stereo not drawn)
Ki [2]: 0.009 µM | IC50 [1]: > 10 µM

SMILES: Cc1ccc(S(=O)(=O)Nc2cccc(C(c3c(O)c4c(oc3=O)CCCCCC4)C3CC3)c2)cc1 (stereo not drawn)
Ki [2]: 0.003 µM | IC50 [1]: 3.6 µM
